According to ChEMBL document CHEMBL1125263, “Streptonigrin and related compounds. 5. Synthesis and evaluation of some isoquinoline analogues” (J Med Chem, 1991):
In brackets after ≈: the same amount, converted by molar mass.

How the values were obtained:
Bacillus subtilis [1] = experiment: In vitro antibacterial activity measured against Bacillus subtilis and relative potency expressed with respect to streptonigrin.; assay type: functional
How it was run: (§1)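 Agar disc-diffusion plates seeded with B. subtilis spores, six discs per plate, incubated at 37 °C for 20 h. Zones of inhibition measured and averaged over four replicates. Zone diameter varied linearly with log concentration. Slopes were fitted by regression, with standard errors of the slope calculated.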

Bacillus subtilis [2] = experiment: Antibacterial activity against Bacillus subtilis and values were expressed as standard error for slope; assay type: functional; how it was run: as §1
Bacillus subtilis [3] = experiment: In vitro antibacterial activity against Bacillus subtilis; assay type: functional
Lepidium sativum [4] = experiment: In vitro root inhibition activity using seedlings of Lepidium sativum; assay type: functional, organism-based
How it was run: (§2)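 Cress (L. sativum) seeds soaked in water 15–20 min, germinated on 0.6% agar at 27 °C in the dark for 24 h until radicles were ca. 1 cm. DMSO solutions (2000–40 μg/mL stocks, 200 μL per 20 mL agar) were set in 0.6% agar; DMSO-only controls. Eight seedlings per plate, 24 h at 27 °C in the dark. New root growth measured, duplicate runs (16 seedlings). %I = 1 − (T/C) × 100; probit analysis and linear regression gave I50.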

Lepidium sativum [5] = experiment: In vitro root inhibition activity measured using seedlings of Lepidium sativum, and relative potency expressed with respect to streptonigrin.; assay type: functional; how it was run: as §2

Q: `COC1=C(N)C(=O)c2c(ccnc2Cc2ccccc2)C1=O` was tested. Which Relative potency (Bacillus subtilis [1]) did it give?
A: 0.09

Q: And the Slope (Bacillus subtilis [2])?
A: 11.31

Q: What about the MIC (Bacillus subtilis [3]) of the same compound?
A: 16 µM (≈ 4.71 µg/mL)

Q: And the I50 (Lepidium sativum [4])?
A: 13.7 nM ml-1

Q: What about the Relative potency (Lepidium sativum [5]) of the same compound?
A: 0.92

Q: Which results are given for `COC1=C(N)C(=O)c2c(ccnc2-c2ccccc2N)C1=O`?
A: Relative potency (Bacillus subtilis [1]): 0.08; Slope (Bacillus subtilis [2]): 9.2; MIC (Bacillus subtilis [3]): 17.2 µM (≈ 5.08 µg/mL); I50 (Lepidium sativum [4]): 65 nM ml-1; Relative potency (Lepidium sativum [5]): 0.19

Q: How did the Relative potency (Bacillus subtilis [1]) turn out when `COC1=C(N)C(=O)c2c(ccnc2-c2ccccc2[N+](=O)[O-])C1=O` was run?
A: 0.15

Q: What about the Slope (Bacillus subtilis [2]) of the same compound?
A: 10.3

Q: What about the MIC (Bacillus subtilis [3]) of the same compound?
A: 9 µM (≈ 2.93 µg/mL)

Q: And the I50 (Lepidium sativum [4])?
A: 6.03 nM ml-1

Q: And the Relative potency (Lepidium sativum [5])?
A: 2.09

Q: `COC1=C(N)C(=O)c2c(ccnc2-c2cccc([N+](=O)[O-])c2)C1=O` was tested. Which Relative potency (Bacillus subtilis [1]) did it give?
A: 0.26

Q: What about the Slope (Bacillus subtilis [2]) of the same compound?
A: 4.93

Q: And the MIC (Bacillus subtilis [3])?
A: 5.2 µM (≈ 1.69 µg/mL)

Q: And the I50 (Lepidium sativum [4])?
A: 6.43 nM ml-1

Q: And the Relative potency (Lepidium sativum [5])?
A: 1.96

Q: What does the source list for `C/N=C1\C(=O)c2ccnc(Cc3ccccc3)c2C(O)=C1Br`?
A: Relative potency (Bacillus subtilis [1]): 0.09; Slope (Bacillus subtilis [2]): 11.31; MIC (Bacillus subtilis [3]): 16 µM (≈ 5.72 µg/mL); I50 (Lepidium sativum [4]): 30.05 nM ml-1; Relative potency (Lepidium sativum [5]): 0.42

Q: For `C/N=C1\C(=O)c2ccnc(-c3ccccc3[N+](=O)[O-])c2C(O)=C1Br`, which Relative potency (Bacillus subtilis [1]) is on record?
A: 0.2

Q: And the Slope (Bacillus subtilis [2])?
A: 5.21

Q: What about the MIC (Bacillus subtilis [3]) of the same compound?
A: 6.76 µM (≈ 2.62 µg/mL)

Q: What about the I50 (Lepidium sativum [4]) of the same compound?
A: 10 nM ml-1

Q: And the Relative potency (Lepidium sativum [5])?
A: 1.3

Q: With `COC1=C(N)C(=O)c2c(ccnc2-c2ccccn2)C1=O` as the compound, how does the Relative potency (Bacillus subtilis [1]) read?
A: 0.03

Q: And the Slope (Bacillus subtilis [2])?
A: 12.37

Q: What about the MIC (Bacillus subtilis [3]) of the same compound?
A: 39.3 µM (≈ 11.1 µg/mL)

Q: What about the I50 (Lepidium sativum [4]) of the same compound?
A: 12.7 nM ml-1

Q: What about the Relative potency (Lepidium sativum [5]) of the same compound?
A: 0.99

Q: `COC1=C(N)C(=O)c2c(ccnc2-c2ccc(N)cc2)C1=O` was tested. Which Relative potency (Bacillus subtilis [1]) did it give?
A: 0.04

Q: What about the Slope (Bacillus subtilis [2]) of the same compound?
A: 12.64

Q: And the MIC (Bacillus subtilis [3])?
A: 35.8 µM (≈ 10.6 µg/mL)

Q: And the I50 (Lepidium sativum [4])?
A: 15.49 nM ml-1

Q: What about the Relative potency (Lepidium sativum [5]) of the same compound?
A: 0.82

Q: `COC1=C(N)C(=O)c2nc(-c3ccccn3)ccc2C1=O` was tested. Which Relative potency (Bacillus subtilis [1]) did it give?
A: 0.1

Q: What about the Slope (Bacillus subtilis [2]) of the same compound?
A: 10.23

Q: What about the MIC (Bacillus subtilis [3]) of the same compound?
A: 14.1 µM (≈ 3.97 µg/mL)

Q: And the I50 (Lepidium sativum [4])?
A: 9.18 nM ml-1

Q: What about the Relative potency (Lepidium sativum [5]) of the same compound?
A: 1.37

Q: With `COC1=C(N)C(=O)c2c(ccnc2-c2ccc([N+](=O)[O-])cc2)C1=O` as the compound, how does the I50 (Lepidium sativum [4]) read?
A: 9.41 nM ml-1

Q: And the Relative potency (Lepidium sativum [5])?
A: 1.34

Q: What does the source list for `COC1=C(N)C(=O)c2c(ccnc2-c2ccccc2)C1=O`?
A: Relative potency (Bacillus subtilis [1]): 0.05; Slope (Bacillus subtilis [2]): 14.78; MIC (Bacillus subtilis [3]): 27.2 µM (≈ 7.62 µg/mL); I50 (Lepidium sativum [4]): 11.25 nM ml-1; Relative potency (Lepidium sativum [5]): 1.12

Q: Which results are given for `COC1=C(N)C(=O)c2nc(-c3nc(C(=O)O)c(C)c(-c4ccc(OC)c(OC)c4O)c3N)ccc2C1=O` [STREPTONIGRIN]?
A: Relative potency (Bacillus subtilis [1]): 1; Slope (Bacillus subtilis [2]): 5.51; MIC (Bacillus subtilis [3]): 1.37 µM (≈ 0.694 µg/mL); I50 (Lepidium sativum [4]): 12.65 nM ml-1; Relative potency (Lepidium sativum [5]): 1

Q: With `COC1=C(N)C(=O)c2nc(-c3nc(C(=O)O)c(C)cc3N)ccc2C1=O` as the compound, how does the Relative potency (Bacillus subtilis [1]) read?
A: 5.48

Q: What about the Slope (Bacillus subtilis [2]) of the same compound?
A: 4.75

Q: What about the MIC (Bacillus subtilis [3]) of the same compound?
A: 0.25 µM (≈ 0.0886 µg/mL)

Q: And the I50 (Lepidium sativum [4])?
A: 5.5 nM ml-1

Q: And the Relative potency (Lepidium sativum [5])?
A: 2.3

Q: For `COC1=C(N)C(=O)c2c(ccnc2-c2cccc(N)c2)C1=O`, which Relative potency (Bacillus subtilis [1]) is on record?
A: 0.04

Q: What about the Slope (Bacillus subtilis [2]) of the same compound?
A: 11.7

Q: And the MIC (Bacillus subtilis [3])?
A: 33.4 µM (≈ 9.86 µg/mL)

Q: And the I50 (Lepidium sativum [4])?
A: 22.37 nM ml-1

Q: What about the Relative potency (Lepidium sativum [5]) of the same compound?
A: 0.57
